# Measured values published in ChEMBL document CHEMBL4011654, “Mitochondria-Targeted Lupane Triterpenoid Derivatives and Their Selective Apoptosis-Inducing Anticancer Mechanisms” (J Med Chem, 2017).
# pIC50: −log10 of the molar value. Activity calls are given as the source filed them. No cut-off for these calls is given here.
# Assays:
# [1] = tested on: L02; experiment: Cytotoxicity against human HL-7702 cells assessed as cell growth inhibition after 48 hrs by MTT assay; assay type: cell-based; details: L02, 48 h
# Method in brief: (§1)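 Adherent cells seeded at 5000/well, left 16−24 h, then exposed 48 h at 37 °C, 5% CO2 in RPMI with 10% FBS. Medium refreshed, MTT added for 4 h at 37 °C, medium removed, formazan dissolved in DMSO, OD570 read. IC50 taken as concentration inhibiting growth by 50%; triplicate.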
# [2] = tested on: A549; experiment: Cytotoxicity against human A549 cells assessed as cell growth inhibition after 48 hrs by MTT assay; assay type: functional, cell-based; details: A549, 48 h; method in brief: as §1
# [3] = tested on: K562; experiment: Cytotoxicity against human K562 cells assessed as cell growth inhibition after 48 hrs by MTT assay; assay type: functional, cell-based; details: K562, 48 h
# Method in brief: (§2)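 Suspension cells seeded at 5000/well (HL-60 in IMDM, K562 in RPMI, both with 10% FBS) and treated. MTT then added for 4 h at 37 °C; plates centrifuged at 3000 rpm for 30 min, medium removed, DMSO added, OD570 read. IC50 taken as concentration giving 50% growth inhibition; triplicate.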
# [4] = tested on: HepG2; experiment: Cytotoxicity against human HepG2 cells assessed as cell growth inhibition after 48 hrs by MTT assay; assay type: functional, cell-based; details: HepG2, 48 h; method in brief: as §1
# [5] = tested on: HL-60; experiment: Cytotoxicity against human HL60 cells assessed as cell growth inhibition after 48 hrs by MTT assay; assay type: functional, cell-based; details: HL-60, 48 h; method in brief: as §2
# [6] = tested on: ECa-109 cell line; experiment: Cytotoxicity against human ECA109 cells assessed as cell growth inhibition after 48 hrs by MTT assay; assay type: functional, cell-based; details: ECa-109, 48 h; method in brief: as §1
# [7] = tested on: K562; experiment: Induction of apoptosis in human K562 cells assessed as early apoptotic cells at 1 uM after 48 hrs by Annexin V-FITC/propidium iodide-staining based flow cytometric analysis (reference value: 0.92 to 1.45%); assay type: functional
# Method in brief: (§3)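 K562 seeded at 4 × 10^5 cells/well, 12 h, then exposed 48 h. Cells washed in ice-cold PBS, suspended in binding buffer, stained with annexin V-FITC and PI for 15 min at room temperature in the dark, and read by flow cytometry within 1 h. Cells counted as early/late apoptotic as % of total; n = 3.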
# [8] = tested on: K562; experiment: Induction of apoptosis in human K562 cells after 48 hrs by Annexin V-FITC/propidium iodide-staining based flow cytometric analysis; assay type: functional, cell-based; method in brief: as §3
# [9] = tested on: K562; experiment: Induction of apoptosis in human K562 cells assessed as viable cells at 3 uM after 48 hrs by Annexin V-FITC/propidium iodide-staining based flow cytometric analysis (reference value: 95.75 to 96.56%); assay type: functional; details: K562, 48 h, read-out: Activity; method in brief: as §3
# [10] = tested on: K562; experiment: Induction of apoptosis in human K562 cells assessed as late apoptotic cells at 3 uM after 48 hrs by Annexin V-FITC/propidium iodide-staining based flow cytometric analysis (reference value: 2.25 to 2.67%); assay type: functional; method in brief: as §3
# [11] = tested on: K562; experiment: Induction of apoptosis in human K562 cells assessed as upregulation of cleaved PARP up to 6 uM after 48 hrs by Western blot analysis; assay type: functional, cell-based
# [12] = tested on: K562; experiment: Induction of apoptosis in human K562 cells assessed as late apoptotic cells at 2 uM after 48 hrs by Annexin V-FITC/propidium iodide-staining based flow cytometric analysis (reference value: 2.25 to 2.67%); assay type: functional; method in brief: as §3
# [13] = tested on: K562; experiment: Induction of apoptosis in human K562 cells assessed as late apoptotic cells at 1 uM after 48 hrs by Annexin V-FITC/propidium iodide-staining based flow cytometric analysis (reference value: 2.25 to 2.67%); assay type: functional; method in brief: as §3
# [14] = tested on: K562; experiment: Decrease in mitochondrial membrane potential in human K562 cells after 48 hrs by JC-1 staining based flow cytometry; assay type: functional, cell-based
# Method in brief: (§4)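 K562 seeded at 4 × 10^5 cells/well, after 12 h treated 48 h. Cells washed in ice-cold PBS, loaded with JC-1 ([…]) at 37 °C for 15 min, rinsed, and analysed by flow cytometry (% cells with red aggregates) and fluorescence microscopy (red aggregates vs green monomers).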
# [15] = tested on: K562; experiment: Induction of mitochondrial membrane depolarization in human K562 cells assessed as cells with intact mitochondrial membrane potential at 6 uM after 48 hrs by JC-1 staining based flow cytometric analysis (reference value: 97.63 to 97.67%); assay type: functional
# [16] = tested on: K562; experiment: Induction of apoptosis in human K562 cells assessed as early apoptotic cells at 3 uM after 48 hrs by Annexin V-FITC/propidium iodide-staining based flow cytometric analysis (reference value: 0.92 to 1.45%); assay type: functional; method in brief: as §3
# [17] = tested on: K562; experiment: Induction of mitochondrial membrane depolarization in human K562 cells assessed as cells with mitochondrial membrane potential loss at 4 uM after 48 hrs by JC-1 staining based flow cytometric analysis (reference value: 1.89 to 2.23%); assay type: functional
# [18] = tested on: K562; experiment: Induction of apoptosis in human K562 cells assessed as decrease in cytochrome c level in mitochondria up to 6 uM after 48 hrs by Western blot analysis; assay type: functional, cell-based
# Method in brief: (§5)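 K562 treated 48 h, then lysed on ice for 30 min; cytosolic and mitochondrial fractions isolated by kit where needed, protein measured by BCA. 60 μg/lane run on SDS-PAGE, transferred to PVDF, blocked in 5% milk/TBST for 4 h. Probed for cytochrome c, caspase-9, caspase-3 (total/cleaved), PARP; alkaline phosphatase secondary.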
# [19] = tested on: K562; experiment: Induction of apoptosis in human K562 cells assessed as necrotic cells at 2 uM after 48 hrs by Annexin V-FITC/propidium iodide-staining based flow cytometric analysis (reference value: 0.13 to 0.27%); assay type: functional; method in brief: as §3
# [20] = tested on: K562; experiment: Induction of apoptosis in human K562 cells assessed as increase in cytosolic cytochrome c level up to 6 uM after 48 hrs by Western blot analysis; assay type: functional, cell-based; method in brief: as §5
# [21] = tested on: K562; experiment: Induction of apoptosis in human K562 cells assessed as viable cells at 1 uM after 48 hrs by Annexin V-FITC/propidium iodide-staining based flow cytometric analysis (reference value: 95.75 to 96.56%); assay type: functional; details: K562, 48 h, read-out: Activity; method in brief: as §3
# [22] = tested on: K562; experiment: Induction of mitochondrial membrane depolarization in human K562 cells assessed as cells with mitochondrial membrane potential loss at 2 uM after 48 hrs by JC-1 staining based flow cytometric analysis (reference value: 1.89 to 2.23%); assay type: functional
# [23] = tested on: K562; experiment: Induction of mitochondrial membrane depolarization in human K562 cells assessed as cells with mitochondrial membrane potential loss at 6 uM after 48 hrs by JC-1 staining based flow cytometric analysis (reference value: 1.89 to 2.23%); assay type: functional
# [24] = tested on: K562; experiment: Decrease in mitochondrial membrane potential in human K562 cells at 1 to 2 uM after 48 hrs by JC-1 staining based fluorescence microscopic analysis; assay type: functional, cell-based; method in brief: as §4
# [25] = tested on: K562; experiment: Induction of apoptosis in human K562 cells assessed as necrotic cells at 3 uM after 48 hrs by Annexin V-FITC/propidium iodide-staining based flow cytometric analysis (reference value: 0.13 to 0.27%); assay type: functional; method in brief: as §3
# [26] = tested on: K562; experiment: Induction of mitochondrial membrane depolarization in human K562 cells assessed as cells with intact mitochondrial membrane potential at 4 uM after 48 hrs by JC-1 staining based flow cytometric analysis (reference value: 97.63 to 97.67%); assay type: functional
# [27] = tested on: K562; experiment: Induction of apoptosis in human K562 cells assessed as necrotic cells at 1 uM after 48 hrs by Annexin V-FITC/propidium iodide-staining based flow cytometric analysis (reference value: 0.13 to 0.27%); assay type: functional; method in brief: as §3
# [28] = tested on: K562; experiment: Induction of ROS generation in human K562 cells at 1 uM after 48 hrs by DCFH-DA probe based flow cytometric analysis relative to control; assay type: functional
# Method in brief: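 K562 seeded at 4 × 10^5 cells/well, 12 h, then treated 48 h. Washed cells loaded with DCFH-DA in FBS-free medium at 37 °C for 30 min, rinsed, read by flow cytometry. ROSup was the positive control; mean ± SD, n = 3.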
# [29] = tested on: K562; experiment: Induction of apoptosis in human K562 cells assessed as early apoptotic cells at 2 uM after 48 hrs by Annexin V-FITC/propidium iodide-staining based flow cytometric analysis (reference value: 0.92 to 1.45%); assay type: functional; method in brief: as §3
# [30] = tested on: K562; experiment: Induction of mitochondrial membrane depolarization in human K562 cells assessed as cells with intact mitochondrial membrane potential at 2 uM after 48 hrs by JC-1 staining based flow cytometric analysis (reference value: 97.63 to 97.67%); assay type: functional; method in brief: as §4
# [31] = tested on: K562; experiment: Induction of apoptosis in human K562 cells assessed as viable cells at 2 uM after 48 hrs by Annexin V-FITC/propidium iodide-staining based flow cytometric analysis (reference value: 95.75 to 96.56%); assay type: functional; details: K562, 48 h, read-out: Activity; method in brief: as §3
# [32] = tested on: K562; experiment: Antitumor activity against CM-Dil-labeled human K562 cells xenografted in wild-type zebrafish embryos assessed as tumor growth inhibition at 10 ug/ml measured after 48 hrs by confocal microscopic analysis; assay type: functional, cell-based
# Method in brief: (§6)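 K562 cells labelled with CM-Dil, suspended in FBS-free medium at (1 × 107)/mL and microinjected into wild-type zebrafish embryos kept at 28 °C in embryonic medium. After 4 h, embryos with the same injection spot were pooled at 15−20 per well and exposed to compound; Taxol served as positive control. At 48 h, confocal imaging gave fluorescent area (migration) and fluorescence intensity (cell number); n = 15.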
# [33] = tested on: K562; experiment: Antitumor activity against CM-Dil-labeled human K562 cells xenografted in wild-type zebrafish embryos assessed as reduction in cell migration at 10 ug/ml measured after 48 hrs by confocal microscopic analysis; assay type: functional, cell-based; method in brief: as §6
smiles,measurement,setting,value
C=C(C)[C@@H]1CC[C@]2(C(=O)O)CC[C@]3(C)[C@H](CC[C@@H]4[C@@]5(C)CC[C@H](O)C(C)(C)[C@@H]5CC[C@]43C)[C@@H]12 [BETULINIC ACID],pIC50,[1],4.46
same,pIC50,[2],4.77
same,pIC50,[3],4.66
same,pIC50,[4],4.60
same,pIC50,[5],4.73
same,pIC50,[6],4.55
C=C(C)[C@@H]1CC[C@]2(C(=O)O)CC[C@]3(C)[C@H](CC[C@@H]4[C@@]5(C)CC[C@H](OC(=O)CCCC[P+](c6ccccc6)(c6ccccc6)c6ccccc6)C(C)(C)[C@@H]5CC[C@]43C)[C@@H]12.[Br-],Activity,[7],9.55%
same,Activity,[8],Dose-dependent effect
same,pIC50,[1],5.31
same,viability at 3 µM,[9],61.4%
same,Activity,[10],26.46%
same,Activity,[11],Active
same,Activity,[12],16.43%
same,pIC50,[2],5.90
same,Activity,[13],9.35%
same,Activity,[14],Dose-dependent effect
same,Activity,[15],27.63%
same,pIC50,[3],5.91
same,Activity,[16],11.47%
same,Activity,[17],58.36%
same,Activity,[18],Active
same,pIC50,[4],5.97
same,Activity,[19],0.23%
same,Activity,[20],Active
same,viability at 1 µM,[21],81%
same,pIC50,[5],6.49
same,Activity,[22],24.68%
same,Activity,[23],72.12%
same,Activity,[24],Active
same,Activity,[25],0.7%
same,Activity,[26],41.5%
same,Activity,[27],0.14%
same,Activity,[28],50%
same,Activity,[29],10.78%
same,pIC50,[6],6.04
same,Activity,[30],75.16%
same,viability at 2 µM,[31],72.6%
C=C(C)[C@@H]1CC[C@]2(COC(=O)CCCC[P+](c3ccccc3)(c3ccccc3)c3ccccc3)CC[C@]3(C)[C@H](CC[C@@H]4[C@@]5(C)CC[C@H](OC=O)C(C)(C)[C@@H]5CC[C@]43C)[C@@H]12,pIC50,[1],5.08
same,pIC50,[2],5.96
same,pIC50,[3],6.09
same,pIC50,[4],5.95
same,pIC50,[5],6.15
same,pIC50,[6],6.02
CC(=O)O[C@H]1C(=O)[C@@]2(C)[C@H]([C@H](OC(=O)c3ccccc3)[C@]3(O)C[C@H](OC(=O)[C@H](O)[C@@H](NC(=O)c4ccccc4)c4ccccc4)C(C)=C1C3(C)C)[C@]1(OC(C)=O)CO[C@@H]1C[C@@H]2O,TGI,[32],Active
same,Activity,[33],Active
C=C(C)[C@@H]1CC[C@]2(CO)CC[C@]3(C)[C@H](CC[C@@H]4[C@@]5(C)CC[C@H](O)C(C)(C)[C@@H]5CC[C@]43C)[C@@H]12 [BETULIN],pIC50,[1],4.57
same,pIC50,[2],4.74
same,pIC50,[3],4.89
same,pIC50,[4],4.97
same,pIC50,[5],4.51
same,pIC50,[6],4.57
